Assay results of several laboratories.
Target: Dual specificity tyrosine-phosphorylation-regulated kinase 1A (DYRK1A, Homo sapiens, UniProt Q13627)
Technique: competition with immobilised ligand

O=C(Nc1c[nH]nc1C(=O)NC1CCNCC1)c1cc(F)cc(F)c1
remaining binding (binding; 1 µM): 19%

Nc1ncc2c(n1)-c1c([nH]c3ccc(C#CC4CC4)cc13)CCCC2
remaining binding (binding; 1 µM): 100%

COc1ncc2cc3ccccc3nc2c1C#N
remaining binding (cell-free assay; 5 µM): 74%

O=C(c1ccc(Nc2nccc(-c3cc4ccccc4s3)n2)cc1)N1CCC(N2CCCC2)CC1
remaining binding (binding; 1 µM): 68%

COc1ccc2c(c1)O[C@@H](c1ccc(OC)c(OC)c1)C[C@H]2NC(=O)C1(c2ccc3c(c2)OC(F)(F)O3)CC1
remaining binding (cell-free assay; 1 µM): 80%

O=C(NCCCN1CCOCC1)c1ccc(Nc2ncc(Cl)c(-c3ccc(Cl)s3)n2)cc1
remaining binding (binding; 1 µM): 0.5%

O=C(NC[C@@H]1[C@H]2CN(C(=O)OCc3cc(C(F)(F)F)cc(C(F)(F)F)c3)C[C@@H]12)c1ccc2[nH]nnc2c1
remaining binding (cell-free assay; 1 µM): 86%

COC(=O)Nc1nc2ccc(C(=O)c3ccccc3)cc2[nH]1
remaining binding (cell-free assay; 10 µM): 34%

Cc1c(C(=O)O)cc(-c2ccc(C3CCNCC3)cc2)c2ccc(-c3ccc(C(F)(F)F)cc3)cc12
remaining binding (cell-free assay; 1 µM): 100%

COc1cnc(Nc2cccc(S(N)(=O)=O)c2)nc1N1CCN(c2ccccc2)C(=O)C1
remaining binding (binding; 1 µM): 91%

O=C(c1ccc(Nc2ncc(Cl)c(-c3cc4ccccc4s3)n2)cc1)N1CCC(N2CCCC2)CC1
remaining binding (binding; 1 µM): 11%

COc1cnc(Nc2cccc(S(N)(=O)=O)c2)nc1N1CCN(c2ccccc2)CC1
remaining binding (binding; 1 µM): 76%

Cc1noc([C@H]2C[C@@H](c3ccc(C(F)(F)F)cc3)CN(C(=O)N3CCS(=O)(=O)C3)C2)n1
remaining binding (cell-free assay; 1 µM): 100%
